From ChEMBL document CHEMBL1141217, “cycloSal-PMEA and cycloAmb-PMEA: potentially new phosphonate prodrugs based on the cycloSal-pronucleotide approach” (J Med Chem, 2005) come the findings set out here.

The subject of series [1] is Human immunodeficiency virus 2. Briefly: Antiviral potency against HIV2 in CEM/O cells. The series is classed as functional, organism-based. The settings on record: Human immunodeficiency virus 2, CEM/O. A digest of the protocol: (§1)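 CEM cells at 4×10^5 cells/mL infected with HIV-1 or HIV-2 (ROD) at ~100 CCID50 per mL; virus stocks from infected MT-4 cell supernatants. Infected cells mixed with serial compound dilutions. After 4–5 days, giant cell formation scored microscopically; EC50 = concentration giving 50% protection.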

The nature of series [2]: Chemical stability in phosphate buffer at pH 7.3. The series is classed as physicochemical. The settings on record: read-out: Stability (converted). A digest of the protocol:
(§2)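 Triesters hydrolysed at 37 °C in phosphate buffer pH 7.3 or citrate buffer pH 2.0, with AZT as internal standard; final 0.96 mM triester, 24.8 mM buffer. Aliquots quenched with glacial acetic acid and frozen, then analysed by reversed-phase HPLC with UV at 250 nm. t1/2 from rate constants of starting-triester peak decay; mean of duplicates.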

Series [3] relates to Human immunodeficiency virus 1. Kind of series: Antiviral potency against HIV1 in CEM/O cells. The series is classed as functional, organism-based. The settings on record: Human immunodeficiency virus 1, CEM/O. Put shortly: as §1
For series [4], the system named is CCRF-CEM. Briefly: Cytotoxicity against CEM/O cells. The settings on record: Homo sapiens. The series is classed as functional.
The nature of series [5]: Inhibitory activity against human acetyl cholinesterase.
Series [6] addresses Cholinesterase (Homo sapiens, UniProt P06276). Briefly: Inhibitory activity against human butyryl cholinesterase.
Series [7] in a line: LogP using HPLC method. The series is classed as physicochemical.
Series [8] can be described thus: Half life in CEM/O cells. The format is ADME, cell-based. The settings on record: human, CEM/O cells (CCRF-CEM cell line). A digest of the protocol: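 Triester (1.5 mM stock in DMSO) incubated with CEM cell extract plus MgCl2 (70 mM stock) for 8 h. Stopped with acidic methanol, 5 min at 0 °C, centrifuged and filtered; supernatant analysed by reversed-phase HPLC with UV at 250 nm.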

Series [9] in a line: Chemical stability in citrate buffer at pH 2.0. The series is classed as physicochemical. A digest of the protocol:
as §2

Structures are written as SMILES. Calls of active or inactive are those of the source. The calls are words filed in the database; no cut-off is given here.

Cholinesterase, sequence (P06276 whole entry): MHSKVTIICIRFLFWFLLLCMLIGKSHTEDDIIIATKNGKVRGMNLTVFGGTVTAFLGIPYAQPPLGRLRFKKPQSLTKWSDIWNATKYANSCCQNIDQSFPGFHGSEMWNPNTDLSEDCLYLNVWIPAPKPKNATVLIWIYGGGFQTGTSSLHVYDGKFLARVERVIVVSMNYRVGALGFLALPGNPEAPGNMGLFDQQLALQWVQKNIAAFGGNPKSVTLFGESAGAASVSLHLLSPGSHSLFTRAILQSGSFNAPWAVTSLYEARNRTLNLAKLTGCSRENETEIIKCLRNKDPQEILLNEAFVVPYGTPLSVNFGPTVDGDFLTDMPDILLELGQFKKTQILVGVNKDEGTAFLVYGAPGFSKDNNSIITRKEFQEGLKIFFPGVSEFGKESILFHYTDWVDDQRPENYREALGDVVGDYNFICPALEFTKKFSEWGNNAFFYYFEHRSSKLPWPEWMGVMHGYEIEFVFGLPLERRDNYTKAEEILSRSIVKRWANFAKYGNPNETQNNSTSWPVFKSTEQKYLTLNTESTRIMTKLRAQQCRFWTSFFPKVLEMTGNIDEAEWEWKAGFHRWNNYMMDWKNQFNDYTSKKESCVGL

Consider `CC(C)(C)C(=O)OCOP(=O)(COCCn1cnc2c(N)ncnc21)OCOC(=O)C(C)(C)C` [ADEFOVIR DIPIVOXIL], for which the EC50 (usually the concentration at which the effect is half-maximal) in [1] stood at 0.075 µM; in [3], 0.18 µM. Besides, the half-life in series [2] was 14.7 h. For the same compound, half-maximal cytotoxicity in series [4] (CC50) was put at 0.74 µM.
On to `Nc1ncnc2c1ncn2CCOCP1(=O)Nc2cccc(F)c2CO1` (stereo unspecified), for which the concentration giving a half-maximal response (EC50) is 26 µM in series [1] and 28 µM in [3]. For the same compound, the outcome in series [5] was inactive. Further, the half-life in series [2] was 1.3 h. In series [6], the concentration for half-maximal inhibition (IC50) (usually the concentration needed to halve the response being measured) is above 50 µM. Besides, in [7], the logP (in general, the decadic logarithm of the partition coefficient of the neutral form, usually between octanol and water) was 0.49. The cytotoxic concentration (CC50) – broadly, the concentration giving 50% cytotoxicity – in series [4] stood at 244 µM.
In the case of `Cc1cccc2c1OP(=O)(COCCn1cnc3c(N)ncnc31)OC2` (stereo unspecified), the result in series [5] was inactive. The half-life in series [2] is 0.56 h; in [8] it was 0.6 h. The IC50 in series [6] is above 50 µM.
Take `Nc1ncnc2c1ncn2CCOCP1(=O)Nc2ccccc2CO1` (stereo unspecified): the values for the EC50 in series [1] and in [3] were 21 µM and 20 µM, respectively. For the same compound, the result in series [5] was inactive. The compound also displayed a Stability in series [9] of 9.6 h. Further, the half-life in series [2] was 4 h. Moreover, the half-inhibitory concentration (IC50) in series [6] was above 50 µM. Also, the log partition coefficient (logP) in series [7] came out at 0.23. In series [4], half-maximal cytotoxicity (CC50) was put at 183 µM.
Regarding `Nc1ncnc2c1ncn2CCOCP(=O)(O)O` [ADEFOVIR], the half-maximal effective concentration (EC50) in series [1] and in series [3] was 10 µM each time. In [4], this compound gave a CC50 of 50 µM.
Turning to `CC(C)(C)c1cc2c(c(C(C)(C)C)c1)OP(=O)(COCCn1cnc3c(N)ncnc31)OC2` (stereo unspecified), the half-maximal effective concentration (EC50) came to 5.3 µM in series [1] and 5.5 µM in [3]. Besides, the outcome in [5] was inactive. Besides, in series [9], the Stability is 9.6 h. Besides, the half-life in series [2] is 3.05 h; in [8], 3 h. The same compound displayed an IC50 in series [6] above 50 µM. This compound showed a log partition coefficient (logP) in series [7] of 1.72. Besides, the CC50 in [4] was 17 µM.
For `CC(C)(C)c1cccc2c1OP(=O)(COCCn1cnc3c(N)ncnc31)OC2` (stereo unspecified), the EC50 in [1] was found to be 4.5 µM; in series [3] it was 3 µM. Also, in [5], the outcome was inactive. Also, in series [9], the Stability is 23.7 h. In addition, the values for the half-life in series [2] and in [8] were 4.05 h and 3 h, respectively. The IC50 in series [6] is above 50 µM. Further, the logP in series [7] worked out at 0.47. In [4], this compound showed a CC50 of 29 µM.
In the case of `Cc1cccc2c1NP(=O)(COCCn1cnc3c(N)ncnc31)OC2` (stereo unspecified), the EC50 in series [1] amounted to 56 µM; in [3], 29 µM. The outcome in [5] was inactive. In series [9], the Stability came out at 29 h. The half-life in series [2] was 21.3 h. The half-maximal inhibitory concentration (IC50) in [6] was above 50 µM. Further, the logP in series [7] is 0.45. Further, the CC50 in series [4] was above 250 µM.
`Nc1ncnc2c1ncn2CCOCP1(=O)OCc2ccccc2O1` (stereo unspecified): in [5], the outcome was inactive. Further, the figures for the half-life in series [2] and in series [8] were 0.09 h and 0.1 h, respectively. Further, in series [6], the IC50 was above 50 µM.
